# High-throughput results from PubChem BioAssay.
# CYP2C9 inhib – inhibitors of human CYP2C9; P11712; CYP2C9 Supersomes, luciferin-H conversion, luminescence; inhibition, % at 5 µM; 96,000 compounds, 20% hits;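 active means blocking of liver enzyme CYP2C9 beyond about 50% at 5 µM, limit read from the data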
# Cav3 T inh – inhibitors of human Cav3.2 T-type calcium channel; O95180; Cav3.2-expressing cells, Fluo-4 calcium fluorescence FDSS; active compounds read low; B-score at 10 µM; 100,000 compounds, 4% hits; AID 449739;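 active means single-dose well whose peak fluorescence ratio is a statistical outlier from its plate by either plate-standardised score or position-corrected B-score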
# CYP2C19 activ – increases human CYP2C19 enzyme activity; P33261; recombinant CYP2C19, luciferin-H EGE luminescence; active compounds read high; 0 = fully inhibited enzyme, 1 = untreated enzyme; activation factor at 5 µM; 96,000 tested, under 10 active;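 active means activation factor of at least 2 at 5 µM in the primary screen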;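 further: 0 = wells with 2.5 mM tranylcypromine and 1 = vehicle-only wells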
# HIV Rev-RRE inh – HIV Rev-RRE protein-RNA interaction inhibition; Rev peptide-RRE RNA binding, FRET; inhibition, % at 8 µM; 97,000 compounds, 0.79% hits; AID 704;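 active means inhibition above the screen-wide mean plus 3 SD, cut at about 35% in these data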;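 further: 0% = median DMSO wells and 100% = median Neomycin B control wells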
#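 Test system: labelled RRE RNA duplex and labelled Rev peptide. Times: 5 min compound–RNA preincubation, then 15 min with peptide, 25 °C. Doses: single-dose 8 µM. Measured by: FRET, excitation 480 nm, emission 540 nm donor and 671 nm acceptor. Measure: % inhibition of FRET ratio versus controls.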
# CYP2C19 inh – inhibitors of human CYP2C19. inhibition, % at 5 µM. AID 778. CYP2C19 Supersomes, luciferin-H EGE luminescence, 30 min. 96,000 compounds, 21% hits;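 active means CYP2C19 inhibition above a set limit at 5 µM in the primary screen, cut at about 50% in these data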;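 further: plate controls were negative control wells for no effect and 2.5 mM tranylcypromine positive control for full effect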
# CYP2C9 act – CYP2C9 (human) activation; activation factor at 5 µM; 96,000 compounds, 1.4% hits; AID 1024; P11712; recombinant CYP2C9, luciferin-H conversion, luminescence; active compounds read high; factor 1 = untreated enzyme, 0 = blocked;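 active means activation factor of 2 or more for CYP2C9 at a 5 µM dose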;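 further: 0 = sulfaphenazole-blocked wells and 1 = vehicle-only wells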
# The depositor's hits bear a star; nt = no result shown. Sampled rows, rich in hits. Any-hit rate of the full collection: about 27%.
SMILES,CYP2C9 inhib,Cav3 T inh,CYP2C19 activ,HIV Rev-RRE inh,CYP2C19 inh,CYP2C9 act
CCN1C(=O)/C(=C\c2ccc3c(c2)OCO3)C(C(=O)OC)=C1C,39.0,1.77,0.8,5.6,15.1,0.6
O=C1CC(c2cccs2)c2cc3c(cc2N1)OCO3 (stereo not given),18.9,nt,0.3,8.8,67.1*,0.8
CCCCOc1ccc(CSc2ncn[nH]2)cc1,73.0*,-2.18,0.1,1.8,93.3*,0.3
Cc1ccc(C(=O)N/C(=C\c2ccc([N+](=O)[O-])cc2)C(=O)NCCc2ccccc2)cc1,9.0,0.195,0.6,1.7,43.3,0.9
COc1cc(OC)cc(C(=O)N/N=C/c2ccc(OC)c(COc3ccc(F)cc3)c2)c1,9.9,nt,0.7,8.2,32.9,0.9
O=C(O)CC(NC(=S)NCc1ccccc1)C(=O)O (stereo not given),62.5*,0.153,0.9,14.6,7.6,0.4
COc1ccccc1N1CCN(CC(O)COc2cccc3ccccc23)CC1 (stereo not given),nt,-4.46*,nt,nt,nt,nt
Cc1ccc(S(=O)(=O)N(C)CC(=O)N2CCCC2)cc1,nt,-1.19,nt,6.9,nt,nt
COc1ccc(NC(=O)c2ccc(Cl)c(S(=O)(=O)N3CCc4ccccc4C3)c2)cn1,13.5,-3.29,0.9,nt,6.4,0.9
CCC(C)NC(=O)CSc1nnc(-c2cc(-c3ccc(C)cc3)nc3ccccc23)n1N (stereo not given),46.8,nt,0.9,6.7,14.1,0.5
Cc1ccc2c(c1)N(CC(=O)NCCc1c[nH]c3ccccc13)C(=O)CO2,27.1,-2.24,0.1,-1.8,93.1*,0.7
c1cncc(Nc2nc(-c3ccncc3)cs2)c1,52.5*,-1.17,0.5,nt,50.6*,0.5
COc1cccc(C(C(=O)NC2CCCCC2)N(CC2CCCO2)C(=O)CNC(=O)c2ccco2)c1 (stereo not given),nt,0.117,nt,1.9,nt,nt
Cc1ccc(SCCNC(=O)C(CO)(CO)CO)cc1,-8.4,0.0683,1.1,6.1,-5.1,1.1
O=C(CN(C(=O)CCC(=O)Nc1nccs1)c1ccc(F)c(Cl)c1)NCc1ccco1,27.3,nt,0.2,nt,76.0*,0.7
CC(=O)c1cc2c(cc1NS(=O)(=O)c1ccccc1)OCO2,-177.4,0.123,0.1,-0.2,88.2*,2.8*
CCC(=O)c1cc(F)c(N2CCN(C(=O)Cc3ccccc3)CC2)cc1C,83.5*,0.515,0.2,10.1,84.9*,0.2
CCCn1c(SCC(=O)N2c3ccc(F)cc3CCC2C)nnc1-c1ccccn1 (stereo not given),nt,-1.22,nt,0.4,nt,nt
CC(CC(=O)Nc1ccc2c(c1)OCCO2)c1ccccc1 (stereo not given),41.8,0.4,0.5,2.7,52.0*,0.6
O=C(NC1CS(=O)(=O)CC1NCc1ccccc1)c1ccccc1 (stereo not given),-7.1,-0.355,0.7,18.8,34.0,1.1
CCC(C)[C@H](NC(=O)OC(C)(C)C)C(=O)N/N=C/c1ccc2nccnc2c1 (stereo not given in full),54.8*,1.19,1,7.8,-3.4,0.5
COc1ccccc1N1CCN(S(=O)(=O)c2ccc(F)cc2)CC1,82.2*,-0.0167,0.1,3.8,91.4*,0.2
Cc1cccc(-c2cc(C(=O)NCCCn3ccnc3)c3ccccc3n2)c1,99.6*,-0.406,0.1,3.1,87.1*,0
COc1ccc(N2CCN(C(=O)c3c(-c4ccccc4)noc3C)CC2)cc1,nt,1.64,nt,-4.1,nt,nt
CC(=O)C1=C(O)C(=O)N(CCCCCC(=O)O)C1c1ccc(N(C)C)cc1 (stereo not given),-10.4,0.199,1,4.8,-1.9,1.1
SMILES,CYP2C9 inhib,Cav3 T inh,CYP2C19 activ,HIV Rev-RRE inh,CYP2C19 inh,CYP2C9 act
CS(=O)(=O)N(CC(=O)N1CCCCCC1)c1ccc2c(c1)OCCO2,-65.3,0.281,0.8,2.7,18.5,1.7
CCn1c(NC(=O)c2ccc(F)cc2)c2ccccc2nc1=O,20.1,0.81,0.3,4.3,72.2*,0.8
O=S(=O)(c1ccc(-c2nc3ccccc3s2)cc1)N1CCCC1,76.8*,-0.13,0.9,1.0,13.2,0.2
CC(C)(C)c1ccc(S(=O)(=O)Nc2cccnc2)cc1,13.5,-1.5,0.4,6.8,62.4*,0.9
COc1cccc(=O)c2c(C)n(-c3cc(C)cc(C)c3)c(C)c12,82.4*,-5.13*,0.2,13.9,82.3*,0.2
Cc1nnc(SCc2nnc(-c3ccc(Cl)cc3)o2)n1-c1ccccc1,46.2,0.914,0.4,nt,60.4*,0.5
CCSc1nc(-c2ccco2)ccc1C#N,27.2,-1.29,1,13.9,-1.0,0.7
Cc1cc(C)c(S(=O)(=O)c2ccccc2)c(OC(=O)c2cc(F)c(F)cc2Cl)n1,7.1,0.0563,1,8.3,3.0,0.9
CC(=O)N1CCc2ccc(C(=O)CN3CCN(c4cccc(C)c4C)CC3)cc21,0.4,-0.037,1,6.6,-3.8,1
COc1cc(CNc2ccc(N3CCOCC3)c(C(=O)O)c2)ccc1OCC(N)=O,-10.6,-0.391,1.1,nt,-13.1,1.1
Cc1c(C#N)c(N=CN(C)C)c(C(=O)c2ccc(Br)cc2)n1-c1ccc(Cl)cc1,48.6,-2.44,0.8,21.2,22.6,0.5
Cc1cc(Nc2ccccc2)nc(-c2ccccc2O)n1,4.6,nt,1.2,6.0,-17.9,1
COCc1[nH]nc2c1C(c1ccccc1OC)C(C#N)=C(N)O2 (stereo not given),-25.6,0.711,1,nt,-3.3,1.3
COc1ccc2[nH]c(=O)c(-c3nnn(-c4ccc(Cl)nc4)n3)cc2c1,nt,-0.117,nt,nt,nt,nt
CCCCCOc1ccc2oc(=O)c3c(c2c1)CCCN3C(=O)CN1CCCC(C(=O)OCC)C1 (stereo not given),93.9*,-4.24,0.2,0.6,76.1*,0.1
CCC(=O)NC1(C(F)(F)F)C(=O)Nc2c1c(=O)n(C)c(=O)n2C (stereo not given),58.0*,2.89*,0.3,nt,72.0*,0.4
Cc1nnc(N(CCC#N)CCC#N)s1,10.4,0.855,0.9,3.1,5.4,0.9
NC(=O)/C(=N\OC(=O)c1ccco1)c1nc(-c2ccc(Br)cc2)cs1,7.1,-0.799,1,4.7,-1.6,0.9
CC1=CC(C)(C)N(C(=O)C(C)N2C(=O)c3ccccc3C2=O)c2ccc(C)cc21 (stereo not given),7.2,-3.17,0.2,-8.6,82.9*,0.9
Cc1cc(NC(=O)CSc2nc(C3CC3)nc3sc(C)c(C)c23)no1,62.6*,-1.02,0.6,6.3,41.2,0.4
CCCCCCS(=O)Cc1ccccc1 (stereo not given),-5.3,0.506,0.1,nt,90.7*,1.1
O=C(/C=C/c1c(Cl)cccc1Cl)Nc1ccncc1,93.1*,-0.213,0.1,17.4,93.7*,0.1
Cc1ccc(C(C)C)c(OCCNC(=O)c2cncc(Br)c2)c1,63.1*,-4.91*,0.3,16.1,71.8*,0.4
COC(=O)c1nc2ccc(C)cn2c1F,13.3,-0.229,1,4.5,3.5,0.9
CCCCOc1c(Cl)cc(CNC(C)(C)CO)cc1OCC,-4.6,0.324,0.9,2.8,12.3,1
Cc1nc2ccccc2c(=O)n1NC(=O)Cc1ccc(Br)cc1,84.7*,0.149,0.6,4.5,39.5,0.2
CC(C)c1ccc(C2CC(=O)N3CN(Cc4ccco4)CSC3=C2C#N)cc1 (stereo not given),72.7*,1.29,0.7,3.9,28.2,0.3
